Experimental data taken from ChEMBL document CHEMBL1641443, “Design, synthesis and biological evaluation of small molecule inhibitors of CD4-gp120 binding based on virtual screening” (Bioorg Med Chem, 2011).

These molecules were tested against Envelope glycoprotein gp160 (Human immunodeficiency virus type 1 group M subtype B (isolate YU-2)(HIV-1), UniProt P35961) (assay: Binding affinity to HIV1 YU2 gp120 by isothermal titration calorimetry assay). Conditions: not given; call rule not given here.
Parameters: species or system Human immunodeficiency virus type 1 (isolate YU2)
Procedure, shortened: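 ITC at 25 °C. Cell held gp120 at about 2 μM in PBS pH 7.4 with 2% DMSO. Heat per injection taken from the integrated signal. Kd from a single run unless noted otherwise.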

Question: `CC1(C)CC(NC(=O)C(=O)Nc2ccc(Cl)c(F)c2)CC(C)(C)C1` was tested. Which Kd did it give?
Answer: Not Active

Question: How did the Kd turn out when `CC1(C)C2CCC1(C)C(NC(=O)C(=O)Nc1ccc(Cl)c(F)c1)C2` (stereo not drawn) was run?
Answer: Not Active

Question: `O=C(Nc1ccc(Cl)c(F)c1)C(=O)NC1CCc2[nH]ncc2C1` (stereo not drawn) was tested. Which Kd did it give?
Answer: Not Active

Question: How did the Kd turn out when `O=C(Nc1ccc(Cl)c(F)c1)C(=O)N[C@@H]1CCN(Cc2ccccc2)C1` was run?
Answer: Not Active

Same assay, conditions: read-out: Kd

Question: Which Kd does the source give for `CCCN1CCCC(NC(=O)C(=O)Nc2ccc(Cl)c(F)c2)C1` (stereo not drawn) here?
Answer: 3300 nM

Question: `CC1(C)CC(CNC(=O)C(=O)Nc2ccc(Cl)c(F)c2)CC(C)(C)N1` was tested. Which Kd did it give?
Answer: 2200 nM

Question: `CN1CCC(NC(=O)C(=O)Nc2ccc(Cl)c(F)c2)CC1` was tested. Which Kd did it give?
Answer: 9400 nM

Question: How did the Kd turn out when `CCCN1CCC(NC(=O)C(=O)Nc2ccc(Cl)c(F)c2)CC1` was run?
Answer: 4200 nM

Question: How did the Kd turn out when `CC(C)N1CCC(NC(=O)C(=O)Nc2ccc(Cl)c(F)c2)CC1` was run?
Answer: 1900 nM

Question: With `O=C(NCC1CCNCC1)C(=O)Nc1ccc(Cl)c(F)c1` as the molecule, how does the Kd read?
Answer: 3000 nM

Question: For `CN1CCC(CNC(=O)C(=O)Nc2ccc(Cl)c(F)c2)CC1`, which Kd is on record?
Answer: 4300 nM

Question: With `CC1(C)CC(NC(=O)C(=O)Nc2ccc(Cl)c(F)c2)CC(C)(C)O1` as the molecule, how does the Kd read?
Answer: 1000 nM

Question: `CN1CCCC(NC(=O)C(=O)Nc2ccc(Cl)c(F)c2)C1` (stereo not drawn) was tested. Which Kd did it give?
Answer: 4200 nM

Question: `CN1CCCC(CNC(=O)C(=O)Nc2ccc(Cl)c(F)c2)C1` (stereo not drawn) was tested. Which Kd did it give?
Answer: 2500 nM

Question: `CC(C)N1CCCCC1CCNC(=O)C(=O)Nc1ccc(Cl)c(F)c1` (stereo not drawn) was tested. Which Kd did it give?
Answer: 2300 nM

Question: For `Cc1n[nH]c(C)c1CNC(=O)C(=O)Nc1ccc(Cl)c(F)c1`, which Kd is on record?
Answer: 4000 nM

Question: Which Kd does the source give for `O=C(NC[C@@]12CCC[C@@H]1CNC2)C(=O)Nc1ccc(Cl)c(F)c1` here?
Answer: 3100 nM

Question: `O=C(NCC1NCCc2ccccc21)C(=O)Nc1ccc(Cl)c(F)c1` (stereo not drawn) was tested. Which Kd did it give?
Answer: 1200 nM

Question: For `CCN1CCCC1CNC(=O)C(=O)Nc1ccc(Cl)c(F)c1` (stereo not drawn), which Kd is on record?
Answer: 2100 nM

Question: How did the Kd turn out when `O=C(Nc1ccc(Cl)c(F)c1)C(=O)NC1CCNC2(CCC2)C1` (stereo not drawn) was run?
Answer: 600 nM

Question: `C[C@@H]1CCC[C@H](C)N1CCNC(=O)C(=O)Nc1ccc(Cl)c(F)c1` was tested. Which Kd did it give?
Answer: 1600 nM

Question: Which Kd does the source give for `O=C(NCC1CCCN(CCO)C1)C(=O)Nc1ccc(Cl)c(F)c1` (stereo not drawn) here?
Answer: 3200 nM

Question: How did the Kd turn out when `CC1(C)O[C@@H](CN)[C@H](CNC(=O)C(=O)Nc2ccc(Cl)c(F)c2)O1` was run?
Answer: 2600 nM

Each molecule was assayed on Human immunodeficiency virus 1 (assay: Antiviral activity against recombinant HIV1 YU2 in Cf2Th-CCR5 cells assessed as viral infectivity by luciferase assasy relative to JRC-II-191). Conditions: not given.
Type: functional, isolate YU2

Question: For `CCCN1CCCC(NC(=O)C(=O)Nc2ccc(Cl)c(F)c2)C1` (stereo not drawn), which “fold change (FC)” value is on record?
Answer: 0.5

Question: For `CC1(C)CC(NC(=O)C(=O)Nc2ccc(Cl)c(F)c2)CC(C)(C)N1`, which “fold change (FC)” value is on record?
Answer: 1

Question: How did the “fold change (FC)” value turn out when `CC1(C)CC(CNC(=O)C(=O)Nc2ccc(Cl)c(F)c2)CC(C)(C)N1` was run?
Answer: 0.09

Question: For `CC1(C)CC(NC(=O)CC(=O)Nc2ccc(Br)cc2)CC(C)(C)N1`, which “fold change (FC)” value is on record?
Answer: 0

Question: Which “fold change (FC)” value does the source give for `CC1(C)CC(NC(=O)CCC(=O)Nc2ccc(Br)cc2)CC(C)(C)N1` here?
Answer: 0

Question: Which “fold change (FC)” value does the source give for `CN(C(=O)C(=O)NC1CC(C)(C)NC(C)(C)C1)c1ccc(Cl)cc1` here?
Answer: 0

Question: For `CN(C(=O)C(=O)Nc1ccc(Cl)c(F)c1)C1CC(C)(C)NC(C)(C)C1`, which “fold change (FC)” value is on record?
Answer: 0

Question: With `CC1(C)CC(NCC(=O)Nc2ccc(Cl)c(F)c2)CC(C)(C)N1` as the molecule, how does the “fold change (FC)” value read?
Answer: 0

Question: Which “fold change (FC)” value does the source give for `CN1CCC(NC(=O)C(=O)Nc2ccc(Cl)c(F)c2)CC1` here?
Answer: 0.1

Question: With `CCCN1CCC(NC(=O)C(=O)Nc2ccc(Cl)c(F)c2)CC1` as the molecule, how does the “fold change (FC)” value read?
Answer: 0.2

Question: Which “fold change (FC)” value does the source give for `CC(C)N1CCC(NC(=O)C(=O)Nc2ccc(Cl)c(F)c2)CC1` here?
Answer: 0

Question: With `CC(C)(C)OC(=O)N1CCC(NC(=O)C(=O)Nc2ccc(Cl)c(F)c2)CC1` as the molecule, how does the “fold change (FC)” value read?
Answer: 0

Question: How did the “fold change (FC)” value turn out when `O=C(Nc1ccc(Cl)c(F)c1)C(=O)NC1CCN(C(=O)c2ccccc2)CC1` was run?
Answer: 0

Question: `O=C(NCC1CCNCC1)C(=O)Nc1ccc(Cl)c(F)c1` was tested. Which “fold change (FC)” value did it give?
Answer: 0

Question: `CN1CCC(CNC(=O)C(=O)Nc2ccc(Cl)c(F)c2)CC1` was tested. Which “fold change (FC)” value did it give?
Answer: 0.3

Question: With `CCN1CCC(CNC(=O)C(=O)Nc2ccc(Cl)c(F)c2)CC1` as the molecule, how does the “fold change (FC)” value read?
Answer: 0.2

Question: Which “fold change (FC)” value does the source give for `CC1(C)CC(NC(=O)C(=O)Nc2ccc(Cl)c(F)c2)CC(C)(C)C1` here?
Answer: 0.1

Question: How did the “fold change (FC)” value turn out when `CC1(C)C2CCC1(C)C(NC(=O)C(=O)Nc1ccc(Cl)c(F)c1)C2` (stereo not drawn) was run?
Answer: 0

Question: Which “fold change (FC)” value does the source give for `CC1(C)CC(NC(=O)C(=O)Nc2ccc(Cl)c(F)c2)CC(C)(C)O1` here?
Answer: 0

Question: For `CC1(C)CC(NC(=O)C(=O)Nc2ccc(Cl)c(F)c2)CC(C)(C)[N+]1(C)[O-]` (stereo not drawn), which “fold change (FC)” value is on record?
Answer: 0.23

Question: How did the “fold change (FC)” value turn out when `CN1CCCC(NC(=O)C(=O)Nc2ccc(Cl)c(F)c2)C1` (stereo not drawn) was run?
Answer: 0.7

Question: Which “fold change (FC)” value does the source give for `CN1CCCC(CNC(=O)C(=O)Nc2ccc(Cl)c(F)c2)C1` (stereo not drawn) here?
Answer: 0.3

Question: How did the “fold change (FC)” value turn out when `CN1CCCC(ONC(=O)C(=O)Nc2ccc(Cl)c(F)c2)C1` (stereo not drawn) was run?
Answer: 0

Question: With `CC(C)N1CCCCC1CCNC(=O)C(=O)Nc1ccc(Cl)c(F)c1` (stereo not drawn) as the molecule, how does the “fold change (FC)” value read?
Answer: 0

Question: `CC1CCCCN1C(C)CNC(=O)C(=O)Nc1ccc(Cl)c(F)c1` (stereo not drawn) was tested. Which “fold change (FC)” value did it give?
Answer: 0

Question: For `CC1CN(CCNC(=O)C(=O)Nc2ccc(Cl)c(F)c2)CC(C)O1` (stereo not drawn), which “fold change (FC)” value is on record?
Answer: 0

Question: For `CC(C)(CNC(=O)C(=O)Nc1ccc(Cl)c(F)c1)N1CCOCC1`, which “fold change (FC)” value is on record?
Answer: 0

Question: Which “fold change (FC)” value does the source give for `CN1CCC(CNC(=O)C(=O)Nc2ccc(Cl)c(F)c2)(N(C)C)CC1` here?
Answer: 0.1

Question: With `Cc1n[nH]c(C)c1CNC(=O)C(=O)Nc1ccc(Cl)c(F)c1` as the molecule, how does the “fold change (FC)” value read?
Answer: 0.1

Question: For `CCn1ncnc1C(C)NC(=O)C(=O)Nc1ccc(Cl)c(F)c1` (stereo not drawn), which “fold change (FC)” value is on record?
Answer: 0

Question: For `CCc1n[nH]c(NC(=O)C(=O)Nc2ccc(Cl)c(F)c2)c1CC`, which “fold change (FC)” value is on record?
Answer: 0

Question: For `O=C(NCc1n[nH]c2c1CCCCC2)C(=O)Nc1ccc(Cl)c(F)c1`, which “fold change (FC)” value is on record?
Answer: 0.1

Question: `O=C(Nc1ccc(Cl)c(F)c1)C(=O)Nc1cnn2c1NCCC2` was tested. Which “fold change (FC)” value did it give?
Answer: 0

Question: For `O=C(Nc1ccc(Cl)c(F)c1)C(=O)NC1CCc2[nH]ncc2C1` (stereo not drawn), which “fold change (FC)” value is on record?
Answer: 0

Question: For `O=C(Nc1ccc(Cl)c(F)c1)C(=O)Nc1cccc2[nH]ncc12`, which “fold change (FC)” value is on record?
Answer: 0

Question: `Cn1ccnc1C(O)(CCNC(=O)C(=O)Nc1ccc(Cl)c(F)c1)C(F)(F)F` (stereo not drawn) was tested. Which “fold change (FC)” value did it give?
Answer: 0

Question: How did the “fold change (FC)” value turn out when `O=C(NC[C@@]12CCC[C@@H]1CNC2)C(=O)Nc1ccc(Cl)c(F)c1` was run?
Answer: 0

Question: How did the “fold change (FC)” value turn out when `O=C(NCC1NCCc2ccccc21)C(=O)Nc1ccc(Cl)c(F)c1` (stereo not drawn) was run?
Answer: 0.6

Question: With `CC(NC(=O)C(=O)Nc1ccc(Cl)c(F)c1)c1ccc2c(c1)NC(=O)CO2` (stereo not drawn) as the molecule, how does the “fold change (FC)” value read?
Answer: 0

Question: `CCN1CCCC1CNC(=O)C(=O)Nc1ccc(Cl)cc1` (stereo not drawn) was tested. Which “fold change (FC)” value did it give?
Answer: 0

Question: How did the “fold change (FC)” value turn out when `CCN1CCCC1CNC(=O)C(=O)Nc1ccc(Cl)c(F)c1` (stereo not drawn) was run?
Answer: 0

Question: With `O=C(Nc1ccc(Cl)c(F)c1)C(=O)N[C@H]1CCN(Cc2ccccc2)C1` as the molecule, how does the “fold change (FC)” value read?
Answer: 0

Question: How did the “fold change (FC)” value turn out when `O=C(Nc1ccc(Cl)c(F)c1)C(=O)N[C@@H]1CCN(Cc2ccccc2)C1` was run?
Answer: 0

Question: How did the “fold change (FC)” value turn out when `O=C(NCC1CCN(C2CC2)C1)C(=O)Nc1ccc(Cl)c(F)c1` (stereo not drawn) was run?
Answer: 0.3

Question: For `O=C(Nc1ccc(Cl)c(F)c1)C(=O)NC1CCN(C2CCCCC2)C1` (stereo not drawn), which “fold change (FC)” value is on record?
Answer: 0.48

Question: How did the “fold change (FC)” value turn out when `O=C(NCC1CCN(CCN2CCOCC2)C1)C(=O)Nc1ccc(Cl)c(F)c1` (stereo not drawn) was run?
Answer: 0.1

Question: How did the “fold change (FC)” value turn out when `O=C(Nc1ccc(Cl)c(F)c1)C(=O)NC1CCNC2(CCC2)C1` (stereo not drawn) was run?
Answer: 2.6

Question: `C[C@@H]1CCC[C@H](C)N1CCNC(=O)C(=O)Nc1ccc(Cl)c(F)c1` was tested. Which “fold change (FC)” value did it give?
Answer: 0.2

Question: Which “fold change (FC)” value does the source give for `O=C(NCC1CCCN(CCO)C1)C(=O)Nc1ccc(Cl)c(F)c1` (stereo not drawn) here?
Answer: 0

Question: With `O=C(NC[C@@H]1CCCN2CCCC[C@H]12)C(=O)Nc1ccc(Cl)c(F)c1` as the molecule, how does the “fold change (FC)” value read?
Answer: 0

Question: `CC(C)(C)c1cc(CNC(=O)C(=O)Nc2ccc(Cl)c(F)c2)n[nH]1` was tested. Which “fold change (FC)” value did it give?
Answer: 0.1

Question: Which “fold change (FC)” value does the source give for `CC1(C)O[C@@H](CN)[C@H](CNC(=O)C(=O)Nc2ccc(Cl)c(F)c2)O1` here?
Answer: 1.5

Question: For `CC1(C)CC(NC(=O)C(=O)Nc2ccc(Cl)cc2F)CC(C)(C)N1`, which “fold change (FC)” value is on record?
Answer: 0

Question: `CC1(C)CC(NC(=O)C(=O)Nc2ccc(Cl)cc2Cl)CC(C)(C)N1` was tested. Which “fold change (FC)” value did it give?
Answer: 0

Question: How did the “fold change (FC)” value turn out when `Cc1cc(Cl)ccc1NC(=O)C(=O)NC1CC(C)(C)NC(C)(C)C1` was run?
Answer: 0

Question: How did the “fold change (FC)” value turn out when `CC1(C)CC(NC(=O)C(=O)Nc2ccc(Cl)cc2C(F)(F)F)CC(C)(C)N1` was run?
Answer: 0

Question: With `COc1cc(Cl)ccc1NC(=O)C(=O)NC1CC(C)(C)NC(C)(C)C1` as the molecule, how does the “fold change (FC)” value read?
Answer: 0

Question: For `CCOc1cc(Cl)ccc1NC(=O)C(=O)NC1CC(C)(C)NC(C)(C)C1`, which “fold change (FC)” value is on record?
Answer: 0

Question: Which “fold change (FC)” value does the source give for `CC1(C)CC(NC(=O)C(=O)Nc2ccc(Cl)cc2OCc2ccccc2)CC(C)(C)N1` here?
Answer: 0

Question: `CC1(C)CC(NC(=O)C(=O)Nc2ccc(Cl)cc2)CC(C)(C)N1` was tested. Which “fold change (FC)” value did it give?
Answer: 1
